In the library only some 3.1% were active in any assay of this set; here they are far more common.
INS-1E GSIS act – primary screen for activators of insulin secretion dependent on glucose, INS-1E cells, GLuc reporter luminescence. INS-1E GLuc reporter insulin secretion, 2-3 h. activation, % at 16.6 µM. 0.61% of 370,000 active;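 active = lowest replicate activation of at least 40%, so every replicate reaches that level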;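 also: 0% = median of neutral control wells and 100% = median of IBMX positive control wells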
F508del corr – CFTR F508del correction in bronchial cells | activity (quench increase), % at 7.58 µM | CFBE cells, YFP halide quenching; stimulated with forskolin plus potentiator P3; % fluorescence drop versus neutral controls | 0.36% of 350,000 active | AID 720511;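 active = mean added fluorescence quench of at least 8% versus neutral control, with both replicates also reaching 8%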;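 also: cells transiently co-express mutant CFTR-F508del with the halide-sensitive YFP; corrector assay measuring rescue of mutant channel to the surface after 24 h compound exposure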
miR-122 sensor – inhibitors of miR-122 in Huh7 cells. activation (reporter increase), % at 12.5 µM. Huh7 miR-122 Renilla luciferase sensor, 48 h; neutral wells = 0, positive control = 100. 0.3% of 340,000 active. AID 602342;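 active = mean replicate activation score at least 90 and every replicate individually at or above 90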;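 also: higher luciferase means less miR-122 activity so hits act as miR-122 inhibitors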
Cneo AK release – Cryptococcus neoformans lysis via adenylate kinase release | C. neoformans lysis, adenylate kinase release luminescence, 4 h; normalised: neutral wells 0, clomiphene wells 100 | lysis activity, % at 15 µM | 0.2% of 360,000 active | AID 651654;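 active = mean lysis activity across replicates of at least 80%, whatever share of replicates individually reach that level; inactive = mean lysis activity below 80%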
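Assay system: C. neoformans cells. Amount: yeast cell density of 5 × 10^6 cells/mL. Technique: AK luminescence. Buffer or medium: YPD. Times: static 4 h at 37 °C with compound, 1 h detection. Dosing: single-point compound dose. Read-out: lysis from increased AK signal.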
Env fusion inh – blocks HIV Env-driven cell-cell fusion; HeLa-JRFL Env/CEM21 cell fusion, luciferase; inhibition, % at 12.3 µM; 1.1% of 360,000 active;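 active = mean replicate inhibition score of at least 50 and every replicate individually at or above 50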;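 also: 0% = plate neutral controls and 100% = maraviroc near 300 nM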
rRNA inh HTS – selective bacterial rRNA inhibition in E. coli; E. coli WT GFP vs humanized-ribosome RFP mutants, fluorescence, 24 h; active compounds read low; DMSO median 0, no signal -100; 1.6% of 350,000 active; GFP signal change (wild-type ribosome), % (test concentration not listed);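 active = significant combined selectivity score with lowered wild-type GFP, culture density cut under 30%, mutant RFP and density less affected; inactive = any of these conditions unmet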
* marks the source's active call; other numbers are inactive results; i = inactive; · = not tested or not shown; [ ] = dose if it differs, or a comment.

SMILES	INS-1E GSIS act	F508del corr	miR-122 sensor	Cneo AK release	Env fusion inh	rRNA inh HTS
CN1/C(=C\C(=S)Nc2ccccc2)C(C)(C)c2ccccc21	-29.4	-1.4	-3.9	·	52.9*	·
C[C@@H]1CN([C@H](C)CO)C(=O)Cc2cc(NS(=O)(=O)c3ccccc3)ccc2O[C@H]1CN(C)C	11.3	-0.1	-5.9[16.7 µM]	4.4	·	1.3
O=C(C[C@@H]1C[C@H]2c3cc(NC(=O)CC4CC4)ccc3O[C@H]2[C@@H](CO)O1)NCC1CC1	0.2	0.9	4.6[16.7 µM]	66.8	-6.2[16.7 µM]	4.1
CO[C@H]1CN(C)C(=O)c2cc(NC(=O)c3ccccc3F)ccc2OC[C@@H](C)N(C(C)=O)C[C@H]1C	3.3	-1.3	·	·	-4.9[16.7 µM]	-1.5
CC(C)(C)OC(=O)NCCCCCc1cn(CC(=O)NCCCCCCCCCCC(=O)N2CCN(C(=O)OC(C)(C)C)CC2)nn1	·	-3.8	·	3.6	57.0*	15.1
CCOc1cc(/C=C/C(=O)Nc2ccc(C(=O)NCCN(CC)CC)cc2)ccc1OCC(C)C	68.1*	-10.5	·	·	6.7	-51.7
COc1ccc(CN(C)C[C@H]2Oc3ccc(NC(=O)Nc4ccc5c(c4)OCO5)cc3C(=O)N([C@H](C)CO)C[C@@H]2C)cc1	9.0	-4.2	2.7[16.7 µM]	6.4	41.0[16.7 µM]	3.9
Clc1ccc(SCc2csc(N3CCOCC3)n2)cc1	-15.4	-1.2	·	·	-13.0	-28.2
O=C(Nc1cccc(S(=O)(=O)N2CCCCC2)c1)c1ccc([N+](=O)[O-])o1	-36.6	-13.1	2.8	6.3	-120.5	-27.9*
CC(C)C#Cc1ccc2c(c1)O[C@@H](CN(C)C(=O)c1ccccn1)[C@@H](C)CN([C@@H](C)CO)S2(=O)=O	0.5	0.8	14.1[16.7 µM]	3.5	12.2[16.7 µM]	-1.0
COc1ccc(/C=N/NC(=O)c2cc(C(C)(C)C)[nH]n2)cc1COc1ccc(F)cc1F	-13.0	-0.2	-4.6	0.8	-0.8	-24.4*
COc1ccc(Br)cc1S(=O)(=O)NNC(=O)c1c(C)nc2ccccn12	10.8	2.5	-0.6	·	9.7	11.4
Cc1cccc(CC(=O)Nc2cccnc2)c1	9.3	8.4*	-0.7	0.1	2.4	4.9
CC(C)CNS(=O)(=O)c1ccc(CCC(=O)N2CCN(Cc3ccc4c(c3)OCO4)CC2)cc1	·	·	27.1	-5.1	78.7*	·
CCC(=O)N1[C@H](CO)[C@H]2c3ccccc3N(S(=O)(=O)c3ccccc3C)C[C@H]21	1.3	1.0	-7.1[16.7 µM]	-2.0	·	-0.9
Cc1cc(C)c(S(=O)(=O)/N=C2\C=C(Nc3ccc(C(=O)O)cc3)C(=O)c3ccccc32)c(C)c1	6.2	-2.2	32.1	-0.4	72.8*	-9.2
O=C(CNC(=O)c1cccs1)OCc1ccc(Cl)cc1	-3.4	2.0	-2.8	·	9.0	-0.3
O=C(O)c1ccc(N/N=C/c2c[nH]c3ccccc23)cc1	1.9	-1.5	-3.9	0.3	58.7*	-5.2
CNC[C@@H]1Oc2c(NS(=O)(=O)c3ccc(Cl)cc3)cccc2C(=O)N([C@H](C)CO)C[C@H]1C	9.7	-0.9	0.2[16.7 µM]	87.2*	·	1.4
COc1ccc(NS(=O)(=O)c2cc(NC(=O)c3ccccn3)ccc2OC)cc1Br	3.2	-0.7	52.0	-0.1	·	-4.5
Cc1nc2cc(NS(=O)(=O)c3cccc4cccnc34)ccc2s1	·	3.1	·	-2.3	-5.0	-5.0
Cc1noc(C)c1NC(=O)Nc1ccc2c(c1)C(=O)N([C@H](C)CO)C[C@@H](C)[C@@H](CN(C)CC1CCCCC1)O2	14.3	-3.4	-3.9[16.7 µM]	-1.9	0.1[16.7 µM]	1.4
CCOC(=O)c1c(C)n(-c2ccc(C)cc2)c2c(C(C(C)=O)C(=O)O)c(Br)c(O)c(O)c12 (centres undefined)	23.5	·	-7.2	-1.0	·	·
O=C(O)c1ccc(/C=N/n2c(C3CCCCC3)n[nH]c2=S)cc1	62.8*	3.6	0.5	-6.0	0.0	-21.0

Screening data from PubChem.
